Results from ChEMBL document CHEMBL1629526, “4-[1-(Substituted aryl/alkyl carbonyl)-benzoimidazol-2-yl]-benzenesulfonic acids: synthesis, antimicrobial activity, QSAR studies, and antiviral evaluation” (Eur J Med Chem, 2010).
Converted amounts (≈) assume the structure as drawn.

Experiments:
[1] = test system: Vesicular stomatitis virus; experiment: Antiviral activity against Vesicular stomatitis virus infected in human HeLa cells assessed as inhibition of virus induced cytopathicity by visual scoring of CPE; type: functional, organism-based
Punta Toro virus = experiment: Antiviral activity against Punta Toro virus infected in african green monkey Vero cells assessed as inhibition of virus induced cytopathicity after 2 to 4 days by MTS assay; type: functional, organism-based
Candida albicans = experiment: Antimicrobial activity against Candida albicans after 48 hrs by tube dilution method; type: functional
Human alphaherpesvirus 1 [2] = experiment: Antiviral activity against Herpes simplex virus 1 KOS infected in HEL cells assessed as inhibition of virus induced cytopathicity after 2 to 4 days by MTS assay; type: functional, organism-based; settings: Human alphaherpesvirus 1, KOS
[3] = test system: Mammalian orthoreovirus 1; experiment: Antiviral activity against Reovirus 1 virus infected in african green monkey Vero cells assessed as inhibition of virus induced cytopathicity after 2 to 4 days by MTS assay; type: functional, organism-based; settings: Mammalian orthoreovirus 1, Vero
[4] = Cytotoxicity against MDCK cells assessed as altered cell morphology; type: cell-based, Canis lupus familiaris; settings: dog
Procedure, shortened: (§1)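 Uninfected cell cultures run alongside the antiviral assays, exposed to serial compound dilutions and incubated at 37 °C for 2–4 days. Toxicity was scored microscopically and reported as the minimum cytotoxic concentration (MCC), the lowest concentration causing a detectable change in normal cell morphology.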

HeLa = experiment: Cytotoxicity against human HeLa cells assessed as cell viability by MTS assay; type: cell-based; settings: hela
Procedure, shortened: (§2)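 Uninfected cultures were run in parallel with the antiviral assays. Viability was read by colorimetric formazan MTS assay.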

MDCK = experiment: Cytotoxicity against MDCK cells assessed as cell viability by MTS assay; type: cell-based, Canis lupus familiaris; settings: dog, mdck; procedure, shortened: as §2
Coxsackievirus B4 [5] = experiment: Antiviral activity against coxsackievirus B4 infected in human HeLa cells assessed as inhibition of virus induced cytopathicity by visual scoring of CPE; type: functional, organism-based; settings: Enterovirus B
Felid alphaherpesvirus 1 = experiment: Antiviral activity against Feline herpesvirus 1 infected in cat CRFK cells assessed as inhibition of virus induced cytopathicity after 2 to 4 days by MTS assay; type: functional, organism-based; settings: Felid alphaherpesvirus 1, CRFK
[6] = test system: Vesicular stomatitis virus; experiment: Antiviral activity against Vesicular stomatitis virus infected in human HeLa cells assessed as inhibition of virus induced cytopathicity after 2 to 4 days by MTS assay; type: functional, organism-based
Sindbis virus = experiment: Antiviral activity against Sindbis virus infected in african green monkey Vero cells assessed as inhibition of virus induced cytopathicity after 2 to 4 days by MTS assay; type: functional, organism-based
Feline coronavirus = experiment: Antiviral activity against Feline coronavirus infected in cat CRFK cells assessed as inhibition of virus induced cytopathicity after 2 to 4 days by MTS assay; type: functional, organism-based; settings: Alphacoronavirus 1, CRFK
Human respirovirus 3 = experiment: Antiviral activity against parainfluenza-3 virus infected in african green monkey Vero cells assessed as inhibition of virus induced cytopathicity after 2 to 4 days by MTS assay; type: functional, organism-based; settings: Human respirovirus 3, Vero
[7] = Cytotoxicity against human HeLa cells assessed as altered cell morphology; type: cell-based; procedure, shortened: as §1
Human alphaherpesvirus 2 = experiment: Antiviral activity against Herpes simplex virus 2 G infected in HEL cells assessed as inhibition of virus induced cytopathicity after 2 to 4 days by MTS assay; type: functional, organism-based; settings: Human alphaherpesvirus 2, strain G
Influenza B virus [8] = experiment: Antiviral activity against Influenza B virus infected in MDCK cells assessed as inhibition of virus induced cytopathicity by visual scoring of CPE; type: functional, organism-based
[9] = test system: Vesicular stomatitis virus; experiment: Antiviral activity against Vesicular stomatitis virus infected in HEL cells assessed as inhibition of virus induced cytopathicity after 2 to 4 days by MTS assay; type: functional, organism-based
Vaccinia virus = experiment: Antiviral activity against Vaccinia virus infected in HEL cells assessed as inhibition of virus induced cytopathicity after 2 to 4 days by MTS assay; type: functional, organism-based; settings: Orthopoxvirus vaccinia
[10] = test system: Respiratory syncytial virus; experiment: Antiviral activity against Respiratory syncytial virus infected in human HeLa cells assessed as inhibition of virus induced cytopathicity by visual scoring of CPE; type: functional, organism-based
[11] = Cytotoxicity against human HEL cells assessed as altered cell morphology; type: cell-based; procedure, shortened: as §1
[12] = Cytotoxicity against cat CRFK cells assessed as cell viability by MTS assay; type: cell-based, Felis catus; settings: crfk; procedure, shortened: as §2
Escherichia coli = experiment: Antimicrobial activity against Escherichia coli after 24 hrs by tube dilution method; type: functional
Influenza A virus [13] = experiment: Antiviral activity against Influenza A H3N2 virus subtype infected in MDCK cells assessed as inhibition of virus induced cytopathicity after 2 to 4 days by MTS assay; type: functional, organism-based
Influenza B virus [14] = experiment: Antiviral activity against Influenza B virus infected in MDCK cells assessed as inhibition of virus induced cytopathicity after 2 to 4 days by MTS assay; type: functional, organism-based
[15] = Cytotoxicity against african green monkey Vero cells assessed as altered cell morphology; type: cell-based; settings: chlorocebus sabaeus; procedure, shortened: as §1
Aspergillus niger = experiment: Antimicrobial activity against Aspergillus niger after 7 days by tube dilution method; type: functional; settings: 168 h
Staphylococcus aureus = experiment: Antimicrobial activity against Staphylococcus aureus after 24 hrs by tube dilution method; type: functional
Bacillus subtilis = experiment: Antimicrobial activity against Bacillus subtilis after 24 hrs by tube dilution method; type: functional
Procedure, shortened: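 Serial dilutions in double-strength nutrient broth (I.P.) with ciprofloxacin as reference, tube dilution, incubated 37 °C for 24 h. MIC is the lowest concentration that inhibited growth.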

Coxsackievirus B4 [16] = experiment: Antiviral activity against Coxsackie virus B4 infected in african green monkey Vero cells assessed as inhibition of virus induced cytopathicity after 2 to 4 days by MTS assay; type: functional, organism-based; settings: Enterovirus B
Coxsackievirus B4 [17] = experiment: Antiviral activity against coxsackievirus B4 infected in human HeLa cells assessed as inhibition of virus induced cytopathicity after 2 to 4 days by MTS assay; type: functional, organism-based; settings: Enterovirus B
Influenza A virus [18] = experiment: Antiviral activity against Influenza A H3N2 virus subtype infected in MDCK cells assessed as inhibition of virus induced cytopathicity by visual scoring of CPE; type: functional, organism-based
[19] = test system: Respiratory syncytial virus; experiment: Antiviral activity against Respiratory syncytial virus infected in human HeLa cells assessed as inhibition of virus induced cytopathicity after 2 to 4 days by MTS assay; type: functional, organism-based
Human alphaherpesvirus 1 [20] = experiment: Antiviral activity against thymidine kinase deficient acyclovir-resistant Herpes simplex virus 1 KOS infected in HEL cells assessed as inhibition of virus induced cytopathicity after 2 to 4 days by MTS assay; type: functional, organism-based; settings: Human alphaherpesvirus 1, KOS

| Compound | EC50 [1] [µg/mL] | EC50 (Punta Toro virus) [µg/mL] | MFC (Candida albicans) [µg/mL] | EC50 (Human alphaherpesvirus 1 [2]) [µg/mL] | EC50 [3] [µg/mL] | MCC [4] [µg/mL] | CC50 (HeLa) [µg/mL] | CC50 (MDCK) [µg/mL] | EC50 (Coxsackievirus B4 [5]) [µg/mL] | EC50 (Felid alphaherpesvirus 1) [µg/mL] | EC50 [6] [µg/mL] | EC50 (Sindbis virus) [µg/mL] | EC50 (Feline coronavirus) [µg/mL] | EC50 (Human respirovirus 3) [µg/mL] | MCC [7] [µg/mL] | EC50 (Human alphaherpesvirus 2) [µg/mL] | EC50 (Influenza B virus [8]) [µg/mL] | EC50 [9] [µg/mL] | EC50 (Vaccinia virus) [µg/mL] | EC50 [10] [µg/mL] | further results |
| --- | --- | --- | --- | --- | --- | --- | --- | --- | --- | --- | --- | --- | --- | --- | --- | --- | --- | --- | --- | --- | --- |
| Cc1ccc(S(=O)(=O)n2c(-c3ccc(S(=O)(=O)O)cc3)nc3ccccc32)cc1 | > 100 | > 100 | 50 (≈ 117 µM) | > 100 | 100 (≈ 233 µM) | > 100 | > 100 | > 100 | > 100 | > 100 | > 100 | > 250 | > 100 | > 100 | > 100 | > 100 | > 100 | > 100 | > 100 | > 100 | MCC [11]: > 100 µg/mL; CC50 [12]: > 100 µg/mL; MBC (Escherichia coli): 12.5 µg/mL (≈ 29.2 µM); EC50 (Influenza A virus [13]): > 100 µg/mL; EC50 (Influenza B virus [14]): > 100 µg/mL; MCC [15]: > 100 µg/mL; MFC (Aspergillus niger): > 50 µg/mL; MBC (Staphylococcus aureus): 6.25 µg/mL (≈ 14.6 µM); MBC (Bacillus subtilis): 12.5 µg/mL (≈ 29.2 µM); EC50 (Coxsackievirus B4 [16]): > 100 µg/mL; EC50 (Coxsackievirus B4 [17]): > 100 µg/mL; EC50 (Influenza A virus [18]): > 100 µg/mL; EC50 [19]: > 100 µg/mL; EC50 (Human alphaherpesvirus 1 [20]): > 100 µg/mL |
| COc1ccc(C(=O)n2c(-c3ccc(S(=O)(=O)O)cc3)nc3ccccc32)cc1 | > 100 | > 100 | > 50 | > 100 | > 100 | > 100 | > 100 | > 100 | > 100 | > 100 | > 100 | > 100 | > 100 | > 100 | > 100 | > 100 | > 100 | > 100 | > 100 | > 100 | MCC [11]: > 100 µg/mL; CC50 [12]: > 100 µg/mL; MBC (Escherichia coli): 3.12 µg/mL (≈ 7.64 µM); EC50 (Influenza A virus [13]): > 100 µg/mL; EC50 (Influenza B virus [14]): > 100 µg/mL; MCC [15]: > 100 µg/mL; MFC (Aspergillus niger): > 50 µg/mL; MBC (Staphylococcus aureus): > 50 µg/mL; MBC (Bacillus subtilis): > 50 µg/mL; EC50 (Coxsackievirus B4 [16]): > 100 µg/mL; EC50 (Coxsackievirus B4 [17]): > 100 µg/mL; EC50 (Influenza A virus [18]): > 100 µg/mL; EC50 [19]: > 100 µg/mL; EC50 (Human alphaherpesvirus 1 [20]): > 100 µg/mL |
| CCCCC(=O)n1c(-c2ccc(S(=O)(=O)O)cc2)nc2ccccc21 | > 100 | > 100 | 12.5 (≈ 34.9 µM) | > 100 | > 100 | > 100 | > 100 | > 100 | > 100 | > 100 | > 100 | > 100 | > 100 | > 100 | > 100 | > 100 | > 100 | > 100 | > 100 | > 100 | MCC [11]: > 100 µg/mL; CC50 [12]: > 100 µg/mL; MBC (Escherichia coli): 6.25 µg/mL (≈ 17.4 µM); EC50 (Influenza A virus [13]): > 100 µg/mL; EC50 (Influenza B virus [14]): > 100 µg/mL; MCC [15]: > 100 µg/mL; MFC (Aspergillus niger): > 50 µg/mL; MBC (Staphylococcus aureus): 6.25 µg/mL (≈ 17.4 µM); MBC (Bacillus subtilis): 6.25 µg/mL (≈ 17.4 µM); EC50 (Coxsackievirus B4 [16]): > 100 µg/mL; EC50 (Coxsackievirus B4 [17]): > 100 µg/mL; EC50 (Influenza A virus [18]): > 100 µg/mL; EC50 [19]: > 100 µg/mL; EC50 (Human alphaherpesvirus 1 [20]): > 100 µg/mL |
| CCCCCCCC/C=C/CCCCCCCC(=O)n1c(-c2ccc(S(=O)(=O)O)cc2)nc2ccccc21 | > 100 | > 100 | 50 (≈ 92.8 µM) | > 100 | > 100 | > 100 | > 100 | > 100 | > 100 | > 100 | > 100 | > 100 | > 100 | > 100 | > 100 | > 100 | > 100 | > 100 | > 100 | > 100 | MCC [11]: > 100 µg/mL; CC50 [12]: > 100 µg/mL; MBC (Escherichia coli): 3.12 µg/mL (≈ 5.79 µM); EC50 (Influenza A virus [13]): > 100 µg/mL; EC50 (Influenza B virus [14]): > 100 µg/mL; MCC [15]: > 100 µg/mL; MFC (Aspergillus niger): > 50 µg/mL; MBC (Staphylococcus aureus): 12.5 µg/mL (≈ 23.2 µM); MBC (Bacillus subtilis): 50 µg/mL (≈ 92.8 µM); EC50 (Coxsackievirus B4 [16]): > 100 µg/mL; EC50 (Coxsackievirus B4 [17]): > 100 µg/mL; EC50 (Influenza A virus [18]): > 100 µg/mL; EC50 [19]: > 100 µg/mL; EC50 (Human alphaherpesvirus 1 [20]): > 100 µg/mL |
| O=C(c1ccc(Cl)cc1)n1c(-c2ccc(S(=O)(=O)O)cc2)nc2ccccc21 | > 100 | > 100 | > 50 | > 100 | > 100 | > 100 | > 100 | > 100 | > 100 | > 100 | > 100 | > 100 | > 100 | > 100 | > 100 | > 100 | > 100 | > 100 | > 100 | > 100 | MCC [11]: > 100 µg/mL; CC50 [12]: > 100 µg/mL; MBC (Escherichia coli): 1.56 µg/mL (≈ 3.78 µM); EC50 (Influenza A virus [13]): > 100 µg/mL; EC50 (Influenza B virus [14]): > 100 µg/mL; MCC [15]: > 100 µg/mL; MFC (Aspergillus niger): > 50 µg/mL; MBC (Staphylococcus aureus): 25 µg/mL (≈ 60.6 µM); MBC (Bacillus subtilis): > 50 µg/mL; EC50 (Coxsackievirus B4 [16]): > 100 µg/mL; EC50 (Coxsackievirus B4 [17]): > 100 µg/mL; EC50 (Influenza A virus [18]): > 100 µg/mL; EC50 [19]: > 100 µg/mL; EC50 (Human alphaherpesvirus 1 [20]): > 100 µg/mL |
